Data: ChEMBL document CHEMBL1165976, “Synthesis and characterization of N,N-dialkyl and N-alkyl-N-aralkyl fenpropimorph-derived compounds as high affinity ligands for sigma receptors” (Bioorg Med Chem, 2010)

How the values were obtained:
[1] = tested on: HT-29; experiment: Cytotoxicity against human HT-29 cells; assay type: functional, cell-based
[2] = tested on: DU-145; experiment: Cytotoxicity against human DU145 cells; assay type: functional, cell-based
[3] = tested on: MCF-10A; experiment: Cytotoxicity against human MCF10A cells; assay type: functional, cell-based
[4] = tested on: SF-268; experiment: Cytotoxicity against human SF268 cells; assay type: functional, cell-based
[5] = tested on: SK-OV-3; experiment: Cytotoxicity against human SKOV3 cells; assay type: functional, cell-based
[6] = Displacement of [3H]-ditolyl guanidine from sigma 2 receptor in rat liver membranes after 1 hr by liquid scintillation counting; assay type: cell membranes, Membrane
[7] = tested on: HCT-15; experiment: Cytotoxicity against human HCT15 cells; assay type: functional, cell-based
[8] = tested on: NCI-H460; experiment: Cytotoxicity against human NCI-H460 cells; assay type: functional, cell-based
[9] = Cytotoxicity against human H1299 cells; assay type: functional, cell-based; conditions: NCI-H1299
[10] = tested on: MDA-MB-231; experiment: Cytotoxicity against human MDA-MB-231 cells; assay type: functional, cell-based
[11] = tested on: MCF7; experiment: Cytotoxicity against human MCF7 cells; assay type: functional, cell-based
[12] = Selectivity ratio of Ki for sigma 2 receptor in rat liver membranes to Ki for sigma 1 receptor in guinea pig liver homogenates; assay type: cell membranes; conditions: Membrane
[13] = tested on: A549; experiment: Cytotoxicity against human A549 cells; assay type: functional, cell-based
[14] = biological target: Sigma non-opioid intracellular receptor 1 (Cavia porcellus, UniProt Q60492); experiment: Displacement of (+)-[3H]pentazocine from sigma 1 receptor in guinea pig liver homogenates after 1 hr by liquid scintillation counting; assay type: tissue-based
Method in brief: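 Microsomal membranes (17,000 g then 100,000 g pellets) from guinea pig liver, 25 µg/well, with 10 nM (+)-[3H]pentazocine and serial competitor concentrations for 1 h at 30°C. Filtered on 0.5% PEI-treated GF/B filters; bound label counted by liquid scintillation. Nonlinear regression, single-site fit; Ki by Cheng-Prusoff.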

Sequence of Sigma non-opioid intracellular receptor 1 (Q60492 whole entry): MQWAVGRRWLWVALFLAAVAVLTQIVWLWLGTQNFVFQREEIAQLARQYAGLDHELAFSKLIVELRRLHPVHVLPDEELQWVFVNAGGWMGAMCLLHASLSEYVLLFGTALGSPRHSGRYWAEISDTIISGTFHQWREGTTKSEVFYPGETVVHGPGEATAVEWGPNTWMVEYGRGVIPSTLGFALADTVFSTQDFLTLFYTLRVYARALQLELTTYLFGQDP

| Ki ([6]; read-out: Ki) | Ratio Ki [12] | Ki ([14]; read-out: Ki) | Ki [6] | Ki [14] | Structure (SMILES) | IC50 [1] | IC50 [2] | IC50 [3] | IC50 [4] | IC50 [5] | IC50 [7] | IC50 [8] | IC50 [9] | IC50 [10] | IC50 [11] | IC50 [13] |
| --- | --- | --- | --- | --- | --- | --- | --- | --- | --- | --- | --- | --- | --- | --- | --- | --- |
| 0.0836 µM | 13.9 | 0.006 µM | – | – | CCCN(CCCc1ccc([N+](=O)[O-])cc1)CCc1ccc(N)cc1 | > 100 µM | > 100 µM | > 100 µM | > 100 µM | > 100 µM | > 100 µM | > 100 µM | > 100 µM | > 100 µM | 88.1 µM | > 100 µM |
| 0.12 µM | 0.046 | 2.59 µM | – | – | CCCN(CCCc1ccc(F)cc1)CCc1ccc(N)cc1 | > 100 µM | > 100 µM | > 100 µM | > 100 µM | 20.2 µM | > 100 µM | 44.8 µM | > 100 µM | 68.1 µM | 41.3 µM | > 100 µM |
| – | – | 53.6 µM | Not Active | – | CCCCCCCCN(CCCCCCCC)C(=O)CCc1ccc(F)cc1 | – | – | – | – | – | – | – | – | – | – | – |
| 0.23 µM | 2.53 | 0.091 µM | – | – | CCCNCCCc1ccc(F)cc1 | – | – | – | – | – | – | – | – | – | – | – |
| 2.15 µM | 13.1 | 0.164 µM | – | – | CCCN(CCCc1ccc(F)cc1)Cc1ccc(N)cc1 | > 100 µM | > 100 µM | > 100 µM | > 100 µM | > 100 µM | > 100 µM | > 100 µM | > 100 µM | > 100 µM | > 100 µM | > 100 µM |
| 1.29 µM | 0.178 | 7.24 µM | – | – | CCCN(CCCc1ccc(F)cc1)CCc1ccc(N=[N+]=[N-])c(I)c1 | 36.4 µM | 13.1 µM | 88.6 µM | 38.8 µM | > 100 µM | 54.1 µM | 40.3 µM | 90.8 µM | 21.6 µM | 16.8 µM | > 100 µM |
| – | > 571 | 89 µM | – | – | CCCN(CCCc1ccc(F)cc1)Cc1ccc(N=[N+]=[N-])c(I)c1 | – | – | – | – | – | – | – | – | – | – | – |

More lines, now with the values behind:

| Structure (SMILES) | Ki ([6]; read-out: Ki) | Ratio Ki [12] | Ki ([14]; read-out: Ki) | Ki [6] | Ki [14] | IC50 [1] | IC50 [2] | IC50 [3] | IC50 [4] | IC50 [5] | IC50 [7] | IC50 [8] | IC50 [9] | IC50 [10] | IC50 [11] | IC50 [13] |
| --- | --- | --- | --- | --- | --- | --- | --- | --- | --- | --- | --- | --- | --- | --- | --- | --- |
| CCCCN(CCCC)CCCc1ccc([N+](=O)[O-])cc1 | 0.404 µM | 1350 | 0.0003 µM | – | – | > 100 µM | 32.7 µM | > 100 µM | > 100 µM | 27.9 µM | > 100 µM | 40.5 µM | > 100 µM | 57.1 µM | 22.4 µM | > 100 µM |
| CCCCN(CCCC)CCCc1ccc(F)cc1 | 0.685 µM | 38.7 | 0.0177 µM | – | – | > 100 µM | > 100 µM | > 100 µM | > 100 µM | 56.2 µM | > 100 µM | > 100 µM | > 100 µM | > 100 µM | > 100 µM | > 100 µM |
| CCCNCCc1ccc([N+](=O)[O-])cc1 | 53.6 µM | 23.8 | 2.25 µM | – | – | – | – | – | – | – | – | – | – | – | – | – |
| CCCN(CCCc1ccc(F)cc1)Cc1ccc(N)c(I)c1 | 133 µM | 0.339 | – | – | – | – | – | – | – | – | – | – | – | – | – | – |
| CCCCCCCCN(CCCCCCCC)CCCc1ccc(F)cc1 | 1.65 µM | 2.49 | 0.665 µM | – | – | – | – | – | – | – | – | – | – | – | – | – |
| CCCCN(CCCC)C(=O)CCc1ccc(F)cc1 | 126 µM | 3.94 | 32.1 µM | – | – | – | – | – | – | – | – | – | – | – | – | – |
| CCCN(Cc1cccc([N+](=O)[O-])c1)C(=O)CCc1ccc(F)cc1 | 236 µM | – | – | – | Not Active | – | – | – | – | – | – | – | – | – | – | – |
